Screens from PubChem.
The sample as a whole holds a higher share of hits than the screen did.
Fibroblast inh = blocks proliferation of human lung fibroblasts. LL 47 human lung fibroblast viability, ATP luminescence; hits give low values. viability, % at 10 µM. actives 1.1% (n = 85,000). AID 719;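 active = viability at or below 50% in the single dose screen; inactive = viability above 50%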;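 also: compound exposure lasted 72 h before the ATP readout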
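Test system: LL 47 human lung fibroblasts; Quantity: 1,150 cells/well; Buffer or medium: IMEM plus 15% FBS; Dosing: tenfold compound dosing solution, DMSO at 0.1%; Timing: overnight cell rest, 72 h compound treatment at 37 °C; Detection: ATP-based CellTiter-Glo luminescent readout; Read-out basis: viability percentage against median untreated-cell control; Controls: cell-only wells, no compound.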
HCT116 bCat-KO = beta-catenin-lacking colon tumor cell growth suppression; viability, % at 10 µM; actives 1.5% (n = 140,000); HCT116 beta-catenin knockout viability, CellTiter-Glo, 60 h; hits give low values;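 active = viability at or under a set limit, the compound median less 4 SD, cut at about 6% in these data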
HUVEC prolif 384 = human endothelial cell proliferation inhibition; HUVEC proliferation, CellTiter-Glo luminescence, 72 h; hits give low values; actives 1.1% (n = 86,000); viability, % at 10 µM (by protocol); AID 648;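 active = viability at or below 30%; inactive = viability above 30%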
PTEN del growth = growth suppressors of cells with PTEN tumor suppressor deletion; HCT116 PTEN-null viability, CellTiter-Glo, 60 h; hits give low values; viability, % at 10 µM; actives 1.2% (n = 140,000); AID 827;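 active = viability at or below a set limit, 4 SD under the median of all tested compounds, cut at about 3.7% in these data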;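 also: PTEN knockout HCT116 line with beta catenin targeted HCT116 as companion control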
H69AR growth 86K = blocks growth of human H69AR lung tumor cells; H69AR lung tumor viability, ATP luminescence, 72 h; hits give low values; viability, % at 10 µM; actives 6% (n = 85,000);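 active = viability at or below 40%; inactive = viability above 40%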;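 also: multidrug resistant small cell line overexpressing MRP-1 efflux transporter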
Each line names hits and unclear results; the compound was inactive in the other large screens.

C/C(=N\NC(=O)Cn1nc(C)c(Br)c1C)c1cccs1	none (no result: Fibroblast inh, HUVEC prolif 384, H69AR growth 86K)
Cc1cc(C)nc(NC(=O)c2ccc([N+](=O)[O-])o2)n1	HCT116 bCat-KO 4.2 (no result: Fibroblast inh, HUVEC prolif 384, H69AR growth 86K)
Cn1c(CNc2cccc(Cl)c2)nnc1SCC(=O)OC1CCCCC1	HUVEC prolif 384 19
C=CCCCCCCCCc1nc(=S)[nH][nH]1	H69AR growth 86K 20.9
Cc1ccc(Nc2cc(C)nn2-c2nc(C)cc(=O)[nH]2)cc1	Fibroblast inh 4.5, HCT116 bCat-KO 2.0, HUVEC prolif 384 30, PTEN del growth 1.5, H69AR growth 86K 1.4
NC(=O)c1ccc(C(F)(F)F)n(Cc2ccccc2Cl)c1=O	none (no result: Fibroblast inh, HUVEC prolif 384, H69AR growth 86K)
COc1ccccc1C1(CC(=O)N2CCOCC2)CCOC(C(C)C)C1 (stereo not given)	none
O=c1cc2[nH]c3ccccc3c(=O)n2nc1-c1ccccc1	none (no result: Fibroblast inh, HUVEC prolif 384, H69AR growth 86K)
Cc1ccc(C)c(N2CCN(C(=O)c3ccc(CS(=O)(=O)c4ccccc4C)o3)CC2)c1	H69AR growth 86K 15
O=C(CCc1ccc(S(=O)(=O)NCCc2ccccc2)cc1)Nc1ccc2c(c1)OCO2	none
COc1ccc(CCC(=O)N2CCN(S(=O)(=O)c3ccc4ccccc4c3)CC2)cc1	none
O=C(NCc1ccccc1Cl)c1cccc(C(F)(F)F)c1	none (no result: Fibroblast inh, HUVEC prolif 384, H69AR growth 86K)
O=C(NCCO)C(c1ccccc1)c1ccccc1	H69AR growth 86K 36 (no result: Fibroblast inh)
CCOC(=O)C1=C(C)OC(N)=C(C#N)C1c1cc2c(cc1Br)OCO2 (stereo not given)	H69AR growth 86K 30
CCCC(=O)Nc1cccc(-c2nc3ccccc3o2)c1	none
N#CC(C#N)=c1ccc2c(c1)N1C3=C(CCCC3)CC3CCCCC31N=2 (stereo not given)	H69AR growth 86K 18
CC(=O)N1CCc2c(sc(NC(=O)c3ccc4c(c3)OCCO4)c2C#N)C1	H69AR growth 86K 24.4
CCN1CCN(c2cc(C)c3cc(NC(=O)c4ccc5c(c4)OCO5)ccc3n2)CC1	none (no result: Fibroblast inh, HUVEC prolif 384, H69AR growth 86K)
Cc1cccc(OCC(=O)Nc2cc(C)ccc2O)c1	H69AR growth 86K 24
Cc1ccc(-n2nnnc2SCCNS(=O)(=O)c2ccccc2)cc1C	none
NC(=O)c1cc(-c2ccccc2)nc(N2CCOCC2)n1	none
Cc1nn(-c2ccccc2)c(/N=C/c2ccccc2O)c1-c1ccccc1	none (no result: Fibroblast inh, HUVEC prolif 384, H69AR growth 86K)
CC(C)n1nc(C(=O)Nc2nc3ccc(S(C)(=O)=O)cc3s2)c2ccccc2c1=O	Fibroblast inh 49.8
COc1cc(/C=N/N(C)c2ccccc2)cc(Cl)c1O	H69AR growth 86K 16
COc1ccc2nc(C)c(C(=O)NN)cc2c1	none (no result: Fibroblast inh, HUVEC prolif 384, H69AR growth 86K)
CSc1nc(N2CCN(CCO)CC2)c2sc3nc(-c4ccco4)c4c(c3c2n1)CCC4	H69AR growth 86K 0.8 (no result: HCT116 bCat-KO, PTEN del growth)
C=CCOn1c(C)c(C(C)=O)c2c3no[n+]([O-])c3ccc21	H69AR growth 86K 29
Cc1ccc(C2CC(c3cccs3)n3nc(N)nc3N2)cc1 (stereo not given)	none
CCOC(=O)N1CCN(c2cc(=O)n(-c3ccc(Br)cc3)c(=O)[nH]2)CC1	none
CCOc1cccc2sc(NC(=O)c3ccc(Br)s3)nc12	H69AR growth 86K 30
CC(C)OC(=O)c1c(NC(=O)CCn2nnc3ccccc32)sc2c1CCCC2	none (no result: Fibroblast inh)
Cc1ccc(-n2c(=O)c3c4c(sc3n3c(C)nnc23)COC(C(C)C)C4)cc1 (stereo not given)	none (no result: HCT116 bCat-KO, PTEN del growth)
COc1ccc(/C=C2/SC(=O)N(NS(=O)(=O)c3ccccc3)C2=S)cc1OC	none
COc1ccc(-n2cccc2C=O)cc1	none (no result: Fibroblast inh, HUVEC prolif 384, H69AR growth 86K)
COc1ccc(/C=C2\SC(=S)N(NC(=O)c3csc4c3CCCC4)C2=O)cc1	none
COc1ccc(S(=O)(=O)CCC(=O)Nc2ccc(OC)cc2OC)cc1	none
CCn1c(SCC(=O)Nc2cc(C)on2)nc2sc3c(c2c1=O)CCCC3	Fibroblast inh 15, PTEN del growth 2.3, H69AR growth 86K 7.1
COc1ccc(C2N(S(=O)(=O)c3ccc(C)cc3)CCN2S(=O)(=O)c2ccc(C)cc2)cc1	none
CCC(C)(C)n1nnnc1CN1CCN(C(c2ccccc2)c2ccccc2)CC1	none
COc1ccccc1C1C(C(C)=O)=C(C)N=c2s/c(=C\c3cc(OC)c(OC)c(OC)c3)c(=O)n21 (stereo not given)	H69AR growth 86K 30
Cc1nc(-c2c(C(F)(F)F)noc2-c2ccc(O)cc2O)cs1	none
COc1ccccc1/C=C/C(=O)c1ccc(NC(C)=O)cc1	none (no result: Fibroblast inh, HUVEC prolif 384, H69AR growth 86K)
COc1ccc(-c2cc(C(=O)Nc3ccc(Cl)cc3Cl)c3ccccc3n2)cc1OC	HCT116 bCat-KO 5.4 (no result: Fibroblast inh, HUVEC prolif 384, H69AR growth 86K)
